pIC50: −log10 of the molar value.
Key:
Assay type in all cases: functional, cell-based
HL-60 [1] = experiment: Phototoxicity in 2.5 J/cm'2 UV-A irradiated human HL60 cells after 72 hrs by MTT assay; settings: HL-60, light or radiation study
Summary of the method: (§1)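 HL-60 and Jurkat (8×10³/well, RPMI-1640) and MCF-7, LoVo, NCTC-2544 (5×10³/well; DMEM or Ham's F12) preincubated 18 h at 37 °C, 5% CO₂. Compound in DMSO diluted in HBSS pH 7.2, 30 min at 37 °C, then UV-A at 2.5 or 3.75 J/cm². Medium replaced, 72 h incubation, MTT read-out. IC50 as mean ± SEM of three experiments.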

HL-60 [2] = experiment: Phototoxicity in 3.75 J/cm'2 UV-A irradiated human HL60 cells after 72 hrs by MTT assay; settings: HL-60, light or radiation study; summary of the method: as §1
Jurkat [3] = experiment: Phototoxicity in 2.5 J/cm'2 UV-A irradiated human Jurkat cells after 72 hrs by MTT assay; settings: light or radiation study; summary of the method: as §1
Jurkat [4] = experiment: Phototoxicity in 3.75 J/cm'2 UV-A irradiated human Jurkat cells after 72 hrs by MTT assay; settings: light or radiation study
Summary of the method: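 Jurkat cells (8 × 10³/well) in RPMI-1640 with 10% FBS, held 18 h at 37 °C, 5% CO2. Compound stock in DMSO was diluted in HBSS pH 7.2 and added for 30 min at 37 °C. Cells were UV-A irradiated (lamp mainly 365 nm, 4.0 mW/cm²), then returned to medium for 72 h. MTT readout. IC50 is the mean ± SEM of three experiences.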

MCF7 [5] = experiment: Phototoxicity in 2.5 J/cm'2 UV-A irradiated human MCF7 cells after 72 hrs by MTT assay; settings: MCF7, light or radiation study; summary of the method: as §1
MCF7 [6] = experiment: Phototoxicity in 3.75 J/cm'2 UV-A irradiated human MCF7 cells after 72 hrs by MTT assay; settings: MCF7, light or radiation study
Summary of the method: (§2)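 Seeded at 5 × 10³ cells/well with 10% FBS: MCF-7 and NCTC-2544 in DMEM, LoVo in Ham's F12. Pre-incubated 18 h at 37 °C, 5% CO2. Compound (DMSO stock diluted in HBSS pH 7.2) was applied for 30 min at 37 °C, then UV-A irradiation (mainly 365 nm, 4.0 mW/cm²). Medium was restored for 72 h before MTT. IC50 is the mean ± SEM of three experiences.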

LoVo [7] = experiment: Phototoxicity in 2.5 J/cm'2 UV-A irradiated human LoVo cells after 72 hrs by MTT assay; settings: light or radiation study; summary of the method: as §1
LoVo [8] = experiment: Phototoxicity in 3.75 J/cm'2 UV-A irradiated human LoVo cells after 72 hrs by MTT assay; settings: light or radiation study; summary of the method: as §2
[9] = Phototoxicity in 2.5 J/cm'2 UV-A irradiated human NCTC-2544 cells after 72 hrs by MTT assay; settings: NCTC-2544, light or radiation study; summary of the method: as §1
[10] = Phototoxicity in 3.75 J/cm'2 UV-A irradiated human NCTC-2544 cells after 72 hrs by MTT assay; settings: NCTC-2544, light or radiation study; summary of the method: as §2

COc1nc2c(cc1S(=O)(=O)c1ccccc1)CCc1cn(Cc3ccccc3)cc1-2
pIC50 (HL-60 [1]): 5.08 | pIC50 (HL-60 [2]): 5.14 | pIC50 (Jurkat [3]): 5.07 | pIC50 (Jurkat [4]): 5.20 | pIC50 (MCF7 [5]): 5.00 | pIC50 (MCF7 [6]): 5.12 | pIC50 (LoVo [7]): 5.00 | pIC50 (LoVo [8]): 5.06 | pIC50 [9]: 4.82 | pIC50 [10]: 5.02

O=c1ccc2ccc3occc3c2o1 [ANGELICIN]
pIC50 (LoVo [7]): 5.40 | pIC50 (LoVo [8]): 5.96 | pIC50 [9]: 5.38 | pIC50 [10]: 6.05

Cn1c2c(cc(S(=O)(=O)c3ccccc3)c1=O)CCc1cn(Cc3ccccc3)cc1-2
pIC50 (HL-60 [1]): 5.36 | pIC50 (HL-60 [2]): 5.55 | pIC50 (Jurkat [3]): 5.44 | pIC50 (Jurkat [4]): 5.60 | pIC50 (MCF7 [5]): 5.18 | pIC50 (MCF7 [6]): 5.43 | pIC50 (LoVo [7]): 5.41 | pIC50 (LoVo [8]): 5.55 | pIC50 [9]: 5.09 | pIC50 [10]: 5.24

Cn1cc2c(c1)-c1[nH]c(=O)c(S(=O)(=O)c3ccccc3)cc1CC2
pIC50 (HL-60 [1]): < 4.70 | pIC50 (HL-60 [2]): 5.25 | pIC50 (Jurkat [3]): < 4.70 | pIC50 (Jurkat [4]): < 4.70 | pIC50 (MCF7 [5]): < 4.70 | pIC50 (MCF7 [6]): < 4.70 | pIC50 (LoVo [7]): < 4.70 | pIC50 (LoVo [8]): < 4.70 | pIC50 [9]: < 4.70 | pIC50 [10]: < 4.70

Cn1cc2c(c1)-c1c(cc(S(=O)(=O)c3ccccc3)c(=O)n1C)CC2
pIC50 (HL-60 [1]): < 4.70 | pIC50 (HL-60 [2]): < 4.70 | pIC50 (Jurkat [3]): < 4.70 | pIC50 (Jurkat [4]): < 4.70 | pIC50 (MCF7 [5]): < 4.70 | pIC50 (MCF7 [6]): < 4.70 | pIC50 (LoVo [7]): < 4.70 | pIC50 (LoVo [8]): < 4.70 | pIC50 [9]: < 4.70 | pIC50 [10]: < 4.70

CCOC(=O)c1c2c(c(C)n1Cc1ccccc1)-c1c(cc(S(=O)(=O)c3ccccc3)c(=O)n1C)CC2
pIC50 (HL-60 [1]): 5.27 | pIC50 (HL-60 [2]): 5.59 | pIC50 (Jurkat [3]): 5.54 | pIC50 (Jurkat [4]): 5.89 | pIC50 (MCF7 [5]): < 4.70 | pIC50 (MCF7 [6]): 4.84 | pIC50 (LoVo [7]): 4.92 | pIC50 (LoVo [8]): 5.06 | pIC50 [9]: < 4.70 | pIC50 [10]: 4.84

Cc1c2c(cn1C)CCc1cc(S(=O)(=O)c3ccccc3)c(=O)[nH]c1-2
pIC50 (HL-60 [1]): < 4.70 | pIC50 (HL-60 [2]): < 4.70 | pIC50 (Jurkat [3]): < 4.70 | pIC50 (Jurkat [4]): < 4.70 | pIC50 (MCF7 [5]): < 4.70 | pIC50 (MCF7 [6]): < 4.70 | pIC50 (LoVo [7]): < 4.70 | pIC50 (LoVo [8]): < 4.70 | pIC50 [9]: < 4.70 | pIC50 [10]: < 4.70

Cn1c2c(cc(S(=O)(=O)c3ccccc3)c1=O)CCc1cn(-c3ccccc3)cc1-2
pIC50 (HL-60 [1]): < 4.70 | pIC50 (HL-60 [2]): < 4.70 | pIC50 (Jurkat [3]): < 4.70 | pIC50 (Jurkat [4]): < 4.70 | pIC50 (MCF7 [5]): < 4.70 | pIC50 (MCF7 [6]): < 4.70 | pIC50 (LoVo [7]): < 4.70 | pIC50 (LoVo [8]): < 4.70 | pIC50 [9]: < 4.70 | pIC50 [10]: < 4.70

Cc1c2c(c(C(=O)O)n1Cc1ccccc1)CCc1cc(S(=O)(=O)c3ccccc3)c(=O)[nH]c1-2
pIC50 (HL-60 [1]): < 4.70 | pIC50 (HL-60 [2]): < 4.70 | pIC50 (Jurkat [3]): < 4.70 | pIC50 (Jurkat [4]): < 4.70 | pIC50 (MCF7 [5]): < 4.70 | pIC50 (MCF7 [6]): < 4.70 | pIC50 (LoVo [7]): < 4.70 | pIC50 (LoVo [8]): < 4.70 | pIC50 [9]: < 4.70 | pIC50 [10]: < 4.70

CCOC(=O)c1[nH]c(C)c2c1CCc1cc(S(=O)(=O)c3ccccc3)c(=O)n(C)c1-2
pIC50 (HL-60 [1]): < 4.70 | pIC50 (HL-60 [2]): 5.24 | pIC50 (Jurkat [3]): < 4.70 | pIC50 (Jurkat [4]): 4.90 | pIC50 (MCF7 [5]): < 4.70 | pIC50 (MCF7 [6]): < 4.70 | pIC50 (LoVo [7]): < 4.70 | pIC50 (LoVo [8]): 4.88 | pIC50 [9]: < 4.70 | pIC50 [10]: < 4.70

CCOC(=O)c1c2c(c(C)n1C)-c1[nH]c(=O)c(S(=O)(=O)c3ccccc3)cc1CC2
pIC50 (HL-60 [1]): 5.44 | pIC50 (HL-60 [2]): 5.74 | pIC50 (Jurkat [3]): 5.70 | pIC50 (Jurkat [4]): 5.85 | pIC50 (MCF7 [5]): 5.00 | pIC50 (MCF7 [6]): 5.29 | pIC50 (LoVo [7]): 5.10 | pIC50 (LoVo [8]): 5.40 | pIC50 [9]: 5.00 | pIC50 [10]: 5.21

CCOC(=O)c1[nH]c(C)c2c1CCc1cc(S(=O)(=O)c3ccccc3)c(=O)[nH]c1-2
pIC50 (HL-60 [1]): 4.86 | pIC50 (HL-60 [2]): 5.04 | pIC50 (Jurkat [3]): 4.74 | pIC50 (Jurkat [4]): 5.00 | pIC50 (MCF7 [5]): < 4.70 | pIC50 (MCF7 [6]): < 4.70 | pIC50 (LoVo [7]): 4.76 | pIC50 (LoVo [8]): 4.87 | pIC50 [9]: < 4.70 | pIC50 [10]: 4.82

O=c1[nH]c2c(cc1S(=O)(=O)c1ccccc1)CCc1cn(-c3ccccc3)cc1-2
pIC50 (HL-60 [1]): 4.91 | pIC50 (HL-60 [2]): 5.10 | pIC50 (Jurkat [3]): < 4.70 | pIC50 (Jurkat [4]): 5.13 | pIC50 (MCF7 [5]): < 4.70 | pIC50 (MCF7 [6]): < 4.70 | pIC50 (LoVo [7]): < 4.70 | pIC50 (LoVo [8]): < 4.70 | pIC50 [9]: < 4.70 | pIC50 [10]: < 4.70

Cc1[nH]c(C(=O)O)c2c1-c1[nH]c(=O)c(S(=O)(=O)c3ccccc3)cc1CC2
pIC50 (HL-60 [1]): < 4.70 | pIC50 (HL-60 [2]): < 4.70 | pIC50 (Jurkat [3]): < 4.70 | pIC50 (Jurkat [4]): < 4.70 | pIC50 (MCF7 [5]): < 4.70 | pIC50 (MCF7 [6]): < 4.70 | pIC50 (LoVo [7]): < 4.70 | pIC50 (LoVo [8]): < 4.70 | pIC50 [9]: < 4.70 | pIC50 [10]: < 4.70

Cc1c2c(c(C(=O)O)n1C)CCc1cc(S(=O)(=O)c3ccccc3)c(=O)[nH]c1-2
pIC50 (HL-60 [1]): < 4.70 | pIC50 (HL-60 [2]): < 4.70 | pIC50 (Jurkat [3]): < 4.70 | pIC50 (Jurkat [4]): < 4.70 | pIC50 (MCF7 [5]): < 4.70 | pIC50 (MCF7 [6]): < 4.70 | pIC50 (LoVo [7]): < 4.70 | pIC50 (LoVo [8]): < 4.70 | pIC50 [9]: < 4.70 | pIC50 [10]: < 4.70

O=c1[nH]c2c(cc1S(=O)(=O)c1ccccc1)CCc1cn(Cc3ccccc3)cc1-2
pIC50 (HL-60 [1]): < 4.70 | pIC50 (HL-60 [2]): 4.84 | pIC50 (Jurkat [3]): < 4.70 | pIC50 (Jurkat [4]): < 4.70 | pIC50 (MCF7 [5]): < 4.70 | pIC50 (MCF7 [6]): < 4.70 | pIC50 (LoVo [7]): < 4.70 | pIC50 (LoVo [8]): < 4.70 | pIC50 [9]: < 4.70 | pIC50 [10]: < 4.70

Source: ChEMBL document CHEMBL2176901, “Pyrrolo[3,4-h]quinolinones a new class of photochemotherapeutic agents” (Bioorg Med Chem, 2011)
